The entries come from a sample that favours hits as a whole.
CD11b adhes enh = CD11b/CD18-fibrinogen binding enhancement; K562 CD11b/CD18 adhesion to fibrinogen, ATPlite luminescence; activation, % at 10 µM; hit rate 0.07% among 93,000; P05107+P11215;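 active means 10 µM primary screen giving 50% or more activity, confirmed by 40% or more on retest at that dose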
Target sequence (P05107 whole entry, looked up, other chains not shown): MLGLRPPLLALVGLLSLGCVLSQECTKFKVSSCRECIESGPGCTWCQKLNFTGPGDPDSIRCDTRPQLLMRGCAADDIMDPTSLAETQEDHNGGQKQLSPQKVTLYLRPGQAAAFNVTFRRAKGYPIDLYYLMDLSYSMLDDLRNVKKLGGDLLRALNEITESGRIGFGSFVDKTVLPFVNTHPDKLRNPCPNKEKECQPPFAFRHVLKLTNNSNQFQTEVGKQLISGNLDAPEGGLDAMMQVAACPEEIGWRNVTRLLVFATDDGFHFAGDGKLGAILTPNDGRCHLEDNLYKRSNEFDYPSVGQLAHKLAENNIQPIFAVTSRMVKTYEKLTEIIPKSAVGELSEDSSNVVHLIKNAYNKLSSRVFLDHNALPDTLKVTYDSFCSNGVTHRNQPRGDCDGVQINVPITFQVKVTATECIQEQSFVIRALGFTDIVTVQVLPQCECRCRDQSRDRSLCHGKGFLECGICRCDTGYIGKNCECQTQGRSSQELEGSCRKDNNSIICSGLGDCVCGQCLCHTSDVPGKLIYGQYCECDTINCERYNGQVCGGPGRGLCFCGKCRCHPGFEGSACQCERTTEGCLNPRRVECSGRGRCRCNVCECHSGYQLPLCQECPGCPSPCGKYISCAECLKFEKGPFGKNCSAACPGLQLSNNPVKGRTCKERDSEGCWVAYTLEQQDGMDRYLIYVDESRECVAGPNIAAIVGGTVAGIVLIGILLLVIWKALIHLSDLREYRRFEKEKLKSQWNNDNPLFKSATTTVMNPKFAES
Ecoli tolC = E. coli tolC mutant growth inhibition; E. coli BW25113 tolC mutant growth, OD615; growth inhibition, % at 10 µM (by protocol); hit rate 2.2% among 65,000; AID 573;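 active means growth inhibition at or above a cutoff equal to the mean over every tested compound plus 3 SD, cut at about 60% in these data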;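 further: growth measured after 20 h incubation at 37 °C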
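System: E. coli ΔtolC::kan strain BW25113; Buffer or medium: LB broth supplemented with 50 µg/mL kanamycin; Compound: 10 µM final, single dose; Incubation: bacterial growth with compound for 20 h at 37 °C; Signal: A615 absorbance measurement; Evaluation: growth inhibition in percent.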
Phagocytosis inh = blocks phagocytosis by macrophages; hit rate 0.07% among 110,000; AID 1029; J774A.1 macrophage IgG-bead phagocytosis, imaging; inhibition, % at 5 µM;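 active means inhibition above the mean of the plate negative controls plus 5 SD, cut at about 13% in these data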;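 further: phagocytic index as fraction of beads internalized from green versus red external bead signal; plate controls were DMSO negative control for no effect and cytochalasin-D positive control for full effect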
E coli WT exp = E. coli BW25113 growth inhibition, expanded screen; OD600 absorbance; growth inhibition, % at 100 µM; hit rate 0.15% among 98,000;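 active means growth inhibition above about 50% at one test dose, limit read from the data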;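 further: growth measured after 20 h incubation at 37 °C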
Mac1 fbg inh = inhibitors of human CD11b/CD18 binding to fibrinogen; AID 1497; K562 CD11b/CD18 adhesion to fibrinogen, ATPlite luminescence; Mn2+ added to activate the integrin; hit rate 0.54% among 93,000; inhibition, % at 10 µM;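 active means primary inhibition of 50% or more at 10 µM, then 40% or more on retest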
Active calls of the source: *; . = no result shown; ! = a repeat was not active.

SMILES	CD11b adhes enh	Ecoli tolC	Phagocytosis inh	E coli WT exp	Mac1 fbg inh
Nc1ccc(C(=O)OCC(=O)Nc2cc([N+](=O)[O-])ccc2F)cc1	-1	.	-10	.	6
COc1ccc(NC(=O)Cn2c(=O)sc3ccccc32)cc1	1	.	2	3	16
Cc1ccc(S(=O)(=O)Cn2nnnc2CN2CCOCC2)cc1	-1	-24	-1	0	7
COc1ccc(N2C(=O)CCC(C(=O)O)C2c2ccc(OC)c(OC)c2)cc1 (centres undefined)	-2	.	-1	2	-12
CCCOC(=O)c1ccc(Oc2cn[nH]c2-c2ccc(OC)cc2O)cc1	-6	95*	-2	-2	39
Clc1cccc(CSc2nnc(-c3ccccn3)n2Cc2ccco2)c1	-1	100*	-1	-6	-10
O=C(CN1CCN(c2nc(-c3ccc(F)cc3)cs2)CC1)NCc1ccc2c(c1)OCO2	-5	80*	0	-4	54
O=S(=O)(Nc1nc2ccccc2nc1N1CCN(c2ccccn2)CC1)c1ccc(Cl)cc1	-13	83*	-1	-4	102*
Cc1cc(NC(=O)Cn2nnc3sc4c(c3c2=O)CCC(C(C)(C)C)C4)no1 (centres undefined)	1	76*	-2	1	5
CC1CC(C)CN(S(=O)(=O)c2ccc(C(=O)Nc3nnc(-c4cccs4)o3)cc2)C1 (centres undefined)	-2	99*	-2	4	8
COc1cc(-c2noc(CCCC(=O)NCc3ccccc3)n2)cc(OC)c1OC	-2	.	3	-4	10
c1ccc(N2CCN(c3ncnc4sc5c(c34)CCC5)CC2)cc1	-4	5	-1	-5	32
C=CCn1cc(C(=O)NCc2ccco2)c(=O)c2cc(S(=O)(=O)N3CCCCCC3)ccc21	-8	68*	-2	-22	11
COc1ccc(Cl)cc1N1CCN(CCNC(=O)Nc2ccccc2C)CC1	2	63*	0	5	-5
COc1ccc(C(=O)Nn2cc3c(c2-c2ccccc2)c(=O)n(C)c(=O)n3C)cc1	-3	-4	0	-6	-2
CCOC(=O)Cc1ccc(NS(=O)(=O)c2ccc(SC)cc2)cc1	.	70*	1	2	.
CSc1nc(-c2ccccc2)nc(N2CCCC2)c1C(C)=O	1	75*	-1	-1	12
COc1cccc(-c2csc(N3CCN(CC(=O)Nc4ccc5c(c4)OCO5)CC3)n2)c1	0	30	-1	-16	20
O=C(CSc1nc2ccc([N+](=O)[O-])cc2[nH]1)NC1CCCCCC1	-9	.	-4	.	102*
N#C/C(=C\c1cccs1)Sc1nc2ccccc2s1	-3	70*	.	-21	67
C/C(=C\C(=O)c1ccc(Br)cc1)NCc1ccc(C)cc1	-11	.	-1	-5	81*
CN=C(NC1CCCCC1)c1ccc(Cl)cc1	.	.	2	.	.
Cc1c(NC(=S)NC(=O)C2CCCCC2)c(=O)n(-c2ccccc2)n1C	.	.	-15	.	.
Cc1ccc2[nH]c3c(c2c1)CCC3=O	-3	-2	0	2	-14
CCN1/C(=C(\O)c2ccccc2)C(=O)c2ccccc2S1(=O)=O	-3	89*	9	12	-20
SMILES	CD11b adhes enh	Ecoli tolC	Phagocytosis inh	E coli WT exp	Mac1 fbg inh
N#C/C(=N\O)c1nc(-c2ccccc2)cs1	-5	22	0	-3	66*!
O=C(CSC1=NS(=O)(=O)c2ccccc21)Nc1ccccc1	-6	-7	1	13	72*
Cc1nn(-c2ccc(F)cc2)c2sc(C(=O)N3CCCCCC3)cc12	26	97*	1	-22	-24
O=S(=O)(Nc1nc2ccccc2s1)c1ccc(Br)s1	-12	76*	0	11	101*
O=C(/C=C/c1ccccc1)/C=C/c1ccccc1	.	.	-2	.	.
N#C/C(=C(/O)C(Cl)c1ccccc1)c1nc2ccccc2s1 (centres undefined)	-5	.	0	-16	8
COC(=O)c1ccc(C(=O)OC)c(-n2c(=O)c3ccccc3c3ccccc3c2=O)c1	6	.	-5	.	-8
CCC1CCCCN1S(=O)(=O)c1ccc(C(=O)Nc2nnc(-c3cccs3)o2)cc1 (centres undefined)	.	99*	.	8	.
Cc1ccccc1-c1cc(C(=O)Nc2sc(C)c(C)c2C(N)=O)c2ccccc2n1	19	.	2	-7	0
COC(=O)c1ccc(C(=O)OC)c(NC(=S)N2CCN(c3cccc(Cl)c3)CC2)c1	.	.	-4	.	.
Cc1cc(N2C(=O)C3C4CC(C(Br)C4Br)C3C2=O)no1 (centres undefined)	.	.	-2	.	.
O=C(COC(=O)c1ccccc1NC(=O)C1CC1)c1ccc2c(c1)OCCO2	3	.	-6	.	28
Cc1onc(-c2c(F)cccc2Cl)c1C(=O)Nc1nc2c(s1)CCCC2	.	63*	.	-16	.
C=CCn1c(SCC(O)Cn2c3ccccc3c3ccccc32)nnc1-c1ccco1 (centres undefined)	-7	81*	-2	-22	5
CCn1c2ccccc2c2nnc(SCc3ccccc3)nc21	12	73*	0	-13	33
CC1(C)CC(=O)C=C(NCCN2CCN(C(=O)Nc3ccc(Cl)c(Cl)c3)CC2)C1	-6	61*	-2	14	22
CCOC(=O)Cc1c(C)nc2c(-c3cccc(Br)c3)c[nH]n2c1=O	-6	100*	-1	12	17
CSc1nc(SCC(=O)NCc2ccco2)c2c3c(sc2n1)COC(C)(C)C3	-5	18	0	-3	3
COc1ccc(Nc2ccc3c(c2)=NC2(CCCCC2)[N+]=3[O-])cc1	5	53	.	22	10
O=C(CSc1nnc(-c2ccccn2)n1Cc1ccco1)c1ccc(Cl)cc1	4	44	0	-2	-10
O=C(c1ccco1)N1CCN(c2ncnc3c2[nH]c2ccccc23)CC1	-6	6	-1	1	21
COc1cccc(-c2cc(C(=O)Nc3c(C)nn(Cc4ccccc4C)c3C)no2)c1	1	71*	0	-6	-4
CCOc1ccc(C(=O)Nc2cccc(-c3nc4cccnc4o3)c2)cc1Cl	55*	49	-1	-7	-2
CC1CCN(S(=O)(=O)c2cc(C(=O)N3CCN(c4ncccn4)CC3)ccc2Br)CC1	.	.	-11	.	.
CC1CCC(C(=O)c2c(O)c3ccccc3oc2=O)CC1 (centres undefined)	-4	.	0	8	24
Cc1cc(Cl)ccc1OC(C)C(=O)Nc1ccccc1N1CCOCC1 (centres undefined)	15	66*	-1	-11	-5
c1ccc(CSc2nnc(-c3cccs3)n2Cc2ccco2)cc1	.	96*	.	.	.
COC(=O)c1c(-c2ccc(Br)cc2)csc1NC(=O)Cc1ccc(OC)c(OC)c1	-1	.	.	-8	2
O=c1c2ccccc2nc(SCc2cn3ccsc3n2)n1-c1ccccc1F	3	65*	-1	-12	8
